# RGS4 inh: inhibitors of human RGS4; P49798; HEK293 M3R/RGS4 inducible, Fluo-4 calcium flux; active compounds read high; triggered by carbachol at its EC20; B-score at 10 µM; 310,000 compounds, 0.45% hits;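 active = B-score, a plate-corrected calcium signal, over three deviations above library mean, with baseline fluorescence within five deviations of library mean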;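 also: RGS4 expression induced by doxycycline in cells with stable M3 receptor; B-score is computed from the integrated fluorescence ratio over baseline after carbachol; higher B-score means a larger calcium signal and so more RGS4 inhibition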
# Target sequence (P49798 whole entry, looked up): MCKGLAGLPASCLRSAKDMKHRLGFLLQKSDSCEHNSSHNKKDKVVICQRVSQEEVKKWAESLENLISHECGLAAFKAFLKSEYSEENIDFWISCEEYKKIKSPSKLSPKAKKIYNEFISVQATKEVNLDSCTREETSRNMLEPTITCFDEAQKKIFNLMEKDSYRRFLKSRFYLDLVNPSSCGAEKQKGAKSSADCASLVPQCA
# Lipid droplet: hepatic lipid droplet formation modulation; AML12 mouse hepatocytes, oleate lipid droplets, BODIPY imaging; inhibition, % at 6.5 µM; 240,000 compounds, 0.4% hits;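 active = lipid droplet intensity inhibited by at least 50%, with more than 500 cells counted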
#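 Assay system: AML12 hepatocytes (mouse); Probe or stimulus: oleic acid at 100 µM to induce lipid droplet formation; Dosing: compound at 6.5 µM only; Schedule: compound with oleate, overnight; Detection: fluorescence imaging, 20x objective, two fields per well; Measure: % inhibition of lipid droplet signal.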
# MrgX1 PAM: allosterically activates human MrgX1 receptor signaling; MrgX1-HEK293, Fluo-4 calcium flux, FDSS; active compounds read high; 310,000 compounds, 0.63% hits; Q96LB2; B-score at 10 µM;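 active = plate-corrected calcium response at least 3 library SD above typical, normal starting fluorescence, not activating the receptor alone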;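 also: compound read alongside a low EC10 to EC30 dose of BAM8-22 agonist; peak minus trough fluorescence over baseline measured at the second addition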
# Target sequence (Q96LB2 whole entry, looked up): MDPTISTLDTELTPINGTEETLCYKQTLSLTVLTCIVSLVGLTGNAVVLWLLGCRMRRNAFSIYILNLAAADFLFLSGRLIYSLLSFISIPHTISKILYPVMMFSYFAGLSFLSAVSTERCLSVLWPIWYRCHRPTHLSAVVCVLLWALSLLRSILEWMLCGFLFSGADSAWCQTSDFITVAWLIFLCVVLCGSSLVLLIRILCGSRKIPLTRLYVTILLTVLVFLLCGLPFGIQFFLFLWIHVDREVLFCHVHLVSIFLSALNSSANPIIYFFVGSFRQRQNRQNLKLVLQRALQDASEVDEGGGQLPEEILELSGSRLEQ
# MrgX1 agonist: activates human MrgX1 receptor signaling; Q96LB2; MrgX1-HEK293 cells, Fluo-4 calcium fluorescence, agonist mode; active compounds read high; B-score at 10 µM; 310,000 compounds, 0.44% hits;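 active = calcium response B-score plate-corrected fluorescence ratio at least 3 library SD, with starting fluorescence B-score inside 5 SD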
#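 Test system: HEK293 cells stably expressing human MrgX1 receptor; Input: fifteen thousand cells per well; Dosing: compound delivered in addition one of three; Schedule: overnight seeding, then 1 h dark dye loading; Technique: Fluo-4 NW calcium fluorescence; Measure: B-scored fluorescence response ratio; Controls: positive and negative controls per plate.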
# RGS4 act: potentiators or activators of RGS4 | HEK293 M3R/inducible RGS4, carbachol calcium flux Fluo4; active compounds read low | B-score at 10 µM | 310,000 compounds, 0.92% hits;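 active = B-score of the integrated calcium signal more than 4 SD below the library mean, with starting fluorescence not abnormally high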;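 also: negative B-score means reduced calcium response which marks RGS4 activation or potentiation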
#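 Material: Inducible-RGS4 HEK293 cells carrying M3 receptor; also added: carbachol at ECmax as muscarinic agonist stimulus; incubation: compound preincubation 20 min at room temperature before agonist; signal: Fluo4-AM (2 µM) calcium-flux fluorescence, kinetic read; measure: integrated calcium ratio converted to B score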
# MrgX1 antag: blocks BAM8-22 activation of human MrgX1 receptor | MRGX1-HEK293 calcium flux, Fluo-4, BAM8-22 antagonism; active compounds read low | B-score at 10 µM | 310,000 compounds, 1.3% hits;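 active = calcium-response B-score plate-corrected more than 3 library SD below zero, starting fluorescence within 5 deviations, no agonist response on first addition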;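 also: peak minus trough fluorescence over baseline after final BAM8-22 challenge near maximal dose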
# The depositor's hits bear a star; i = inactive; · = no result given. In the library only some 3.8% were active in any assay of this set; here they are far more common.
SMILES,RGS4 inh,Lipid droplet,MrgX1 PAM,MrgX1 agonist,RGS4 act,MrgX1 antag
O=C(CCCCCNc1nc(=S)[nH]c2ccccc12)NCCc1ccc(Cl)cc1,i,2,9.7*,i,i,i
CC(=O)Nc1ccc2c(c1)CCCC2,i,10,i,i,i,i
O=C(/C=C/c1cccc(F)c1)Nc1nccs1,i,-10,i,i,i,-6.3*
COC(=O)CSc1nnc(CNc2ccc(OC)cc2)n1C,i,·,i,i,i,i
CCOc1ccc(C(=O)n2cc(C(=O)OC)c3ccccc32)cc1OCC,i,-12,i,i,i,i
N#C/C(=C\c1ccc(N2CCCCC2)o1)C(=O)Nc1cccc(Br)c1,i,4,i,53*,i,i
Cc1nn(-c2ccccc2)c(C)c1NC(=O)COC(=O)c1ccc(Cl)c(N)c1,i,·,i,i,-7*,i
O=Cc1cc2ccccc2nc1SCCCF,i,·,i,i,i,-5.8*
COC(=O)c1ccc(C(=O)OC)c(NC(=S)N2CCC(C(N)=O)CC2)c1,i,-1,i,i,i,i
CCOc1ccc(C(=O)NCCO)cc1,i,-5,i,i,i,i
CSc1ccc(CN(C)CC(=O)Nc2c(F)cccc2F)cc1,i,1,i,i,i,i
Cc1ccc(C(NC(=O)C2CCCCC2)c2c(O)ccc3ccccc23)cc1 (configuration not stated),i,57*,i,i,i,i
O=C(O)CCCN1C(=O)C(=O)/C(=C(/O)c2ccccc2)C1/C=C/c1ccccc1 (configuration not stated),i,2,i,i,i,i
Cc1ccc(/C=C2/C(=O)ON=C2c2ccccc2)o1,i,-2,i,43*,i,i
O=C(CCCSc1ccccc1)Nc1nc(-c2ccco2)c(-c2ccco2)s1,i,22,i,i,i,i
CN(Cc1ccccc1)c1nc(-c2cccc([N+](=O)[O-])c2)nc2ccccc12,i,0,i,i,i,i
CC(C)OC(=O)c1c2nc3ccccc3nc2n2c1[nH]c(=O)c1ccccc12,i,-2,i,32*,i,i
O=C(Cn1cc2c(n1)CCCCC2)N1CCc2ccccc2C1,i,-2,i,i,i,i
CC(=O)C1=NN(c2ccccc2)C2(S1)S/C(=C\c1ccccc1)C(=O)N2c1ccccc1 (configuration not stated),i,-17,i,i,i,i
C[C@@H](NC(=O)[C@@H]1Cc2ccccc2CN1C(=O)OC(C)(C)C)C(=O)NCc1ccco1,i,10,i,i,i,i
CCN(CC)C(=O)Oc1ccc2oc(=O)cc(-c3cc4cccc(OC)c4o3)c2c1,i,-4,i,i,-7.2*,i
COc1ccc2c(/C=N/Nc3ccc(C(=O)O)cc3)c[nH]c2c1,i,4,i,32*,i,i
O=c1[nH]c2cc3c(cc2cc1CN(Cc1ccccc1)Cc1nnnn1Cc1ccco1)OCCO3,i,·,·,·,i,·
O=C(CNS(=O)(=O)c1ccc([N+](=O)[O-])cc1)N/N=C\c1ccc(O)cc1,i,-10,9.1*,i,i,-6.1*
COc1ccc(OC)c(NC(=O)Nc2nnc(N3CCCCC3C)s2)c1 (configuration not stated),i,16,i,i,i,i
SMILES,RGS4 inh,Lipid droplet,MrgX1 PAM,MrgX1 agonist,RGS4 act,MrgX1 antag
CN(C)CCCN1C(=O)c2cccc3c([N+](=O)[O-])ccc(c23)C1=O,·,8,i,i,·,-9.4*
Cc1ccc(N2C(=O)N3[C@H]4c5ccccc5OC[C@@H]4[C@@H](c4ccccc4)[C@@]3(C)C2=O)cc1,i,·,i,i,i,i
Cc1ccc(S(=O)(=O)N(C)C)cc1NC(=O)CSc1nc2ccccc2c(=O)n1CC1CCCO1 (configuration not stated),i,1,i,i,i,i
CN1CCN(/N=C/c2ccc(N(c3ccccc3)c3ccccc3)cc2)CC1,i,27,i,i,-7.8*,i
CC(Cc1ccccc1)NC(=O)c1cc([N+](=O)[O-])ccc1Cl (configuration not stated),i,1,i,i,i,i
NC(=O)N/N=C/c1ccc(-c2cccc(C(F)(F)F)c2)o1,i,-14,i,i,i,i
Cc1cc(NS(=O)(=O)c2ccc(NC(=S)NC(=O)c3cccc(S(=O)(=O)N(C)C)c3)cc2)no1,i,25,14*,i,i,i
CC1CCN(C2CCN(S(=O)(=O)c3ccc(F)cc3)CC2)CC1,i,·,i,i,i,i
Cc1cc(NCCCn2ccnc2)n2ncc(-c3ccc(Cl)cc3)c2n1,i,·,i,i,i,i
NNC(=O)[C@H](Cc1ccccc1)NC(=O)NCCc1ccccc1,i,-1,i,i,i,i
Cc1c(Cl)cccc1NC(=O)C1CC2CCC1C2 (configuration not stated),i,·,i,i,i,i
Cc1cc(CN(C)C(=O)c2ccc(OC3CCN(CCc4ccccc4)CC3)cc2)on1,i,-4,i,i,i,i
COc1cccc(/C=N/Nc2ncnc3scc(-c4ccccc4)c23)c1O,i,-88,i,i,-10*,i
O=C(Nc1nc(-c2ccc(Cl)cc2Cl)cs1)c1ccc(OCC2CCCO2)cc1 (configuration not stated),i,77*,i,i,i,i
O=C(Nc1ccc(O)cc1)c1ccc2c(c1)C(=O)N(N1C(=O)c3ccccc3C1=O)C2=O,i,-6,i,i,i,-5.8*
Cc1sc2ncnc(N3CCC(C(=O)NNC(=O)COc4ccccc4F)CC3)c2c1C,i,·,i,i,-7.7*,i
O=S(=O)(Nc1cccc(-c2cn3c(n2)SCC3)c1)c1ccc(F)cc1F,i,-19,i,i,i,i
O=C(c1ccc(S(=O)(=O)Cc2cc(F)ccc2F)c([N+](=O)[O-])c1)N1CCCC1,i,-9,7.2*,i,i,i
CC(=O)Nc1sc(/C(C#N)=C/c2ccc(Cl)c(Cl)c2)nc1-c1ccc(C)cc1,i,6,·,·,-8.9*,·

# Bioassay records (PubChem)
